Experimental data: ChEMBL document CHEMBL4229503, “Discovery of novel Syk/PDGFR-α/c-Kit inhibitors as multi-targeting drugs to treat rheumatoid arthritis” (Bioorg Med Chem, 2018)
In brackets after ≈: the same amount, converted by molar mass.

What was measured:
[1] = target: Mast/stem cell growth factor receptor Kit (Homo sapiens, UniProt P10721); assay: Inhibition of c-kit (unknown origin) using FAM-labeled peptide as substrate preincubated for 10 mins followed by substrate addition measured after 25 mins
Method in brief: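 Enzyme was preincubated with compound for 10 min at room temperature, then FAM-labeled peptide with ATP was added for 25 min at 28 °C. After an EDTA stop, the plate was read on a Caliper. IC50 came from non-linear curve fit.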

[2] = Antiproliferative activity against rheumatoid arthritis patient-derived HFLS after 72 hrs by MTT assay; type: functional, Homo sapiens
Method in brief: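 RA synovial fibroblasts (DMEM, 10% FBS, passage 3) were seeded at 2 × 10^4 cells/well. Compound was given at graded concentrations against an untreated control for 72 h at 37 °C, 5% CO2. MTT was then added for 4 h and absorbance read at 450 nm. IC50 came from non-linear regression of 6-point dose-response curves.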

BMMC [3] = assay: Antiproliferative activity against BALB/c mouse BMMC after 48 hrs by MTT assay
Homo sapiens [4] = species on record: Homo sapiens; assay: Antiinflammatory activity against rheumatoid arthritis patient-derived HFLS assessed as reduction in MMP-3 levels incubated for 30 mins measured after 72 hrs by ELISA; type: functional
Method in brief: (§1)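 RA patient synovial fibroblasts were kept in high-glucose DMEM with 10% FBS at 37 °C under 5% CO2 and used after 3 passages. Cells were seeded at 2 × 10^4 cells/well in 6-well plates and given compound or vehicle for 30 min. IL-6 and MMP-3 in the supernatant were read by ELISA after 72 h.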

[5] = Solubility of the compound in water after 24 hrs by HPLC method; type: physicochemical
BMMC [6] = assay: Antiinflammatory activity against BALB/c mouse BMMC assessed as reduction in TNFalpha levels incubated for 30 mins measured after 48 hrs by ELISA; type: functional, cell-based
Method in brief: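 BALB/c mouse bone-marrow mast cells were grown in RPMI 1640 with 1% non-essential amino acids and 10% FBS at 37 °C under 5% CO2. Cells were seeded at 2 × 10^4 cells/well in 6-well plates and given compound or vehicle for 30 min. Supernatant TNF-α was read by ELISA after 48 h.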

Homo sapiens [7] = species on record: Homo sapiens; assay: Antiinflammatory activity against rheumatoid arthritis patient-derived HFLS assessed as reduction in IL-6 levels incubated for 30 mins measured after 72 hrs by ELISA; type: functional; method in brief: as §1
[8] = target: Platelet-derived growth factor receptor alpha (Homo sapiens, UniProt P16234); assay: Inhibition of PDGFRalpha (unknown origin) using FAM-labeled peptide as substrate preincubated for 10 mins followed by substrate addition measured after 25 mins
Chain of Platelet-derived growth factor receptor alpha (P16234 whole entry): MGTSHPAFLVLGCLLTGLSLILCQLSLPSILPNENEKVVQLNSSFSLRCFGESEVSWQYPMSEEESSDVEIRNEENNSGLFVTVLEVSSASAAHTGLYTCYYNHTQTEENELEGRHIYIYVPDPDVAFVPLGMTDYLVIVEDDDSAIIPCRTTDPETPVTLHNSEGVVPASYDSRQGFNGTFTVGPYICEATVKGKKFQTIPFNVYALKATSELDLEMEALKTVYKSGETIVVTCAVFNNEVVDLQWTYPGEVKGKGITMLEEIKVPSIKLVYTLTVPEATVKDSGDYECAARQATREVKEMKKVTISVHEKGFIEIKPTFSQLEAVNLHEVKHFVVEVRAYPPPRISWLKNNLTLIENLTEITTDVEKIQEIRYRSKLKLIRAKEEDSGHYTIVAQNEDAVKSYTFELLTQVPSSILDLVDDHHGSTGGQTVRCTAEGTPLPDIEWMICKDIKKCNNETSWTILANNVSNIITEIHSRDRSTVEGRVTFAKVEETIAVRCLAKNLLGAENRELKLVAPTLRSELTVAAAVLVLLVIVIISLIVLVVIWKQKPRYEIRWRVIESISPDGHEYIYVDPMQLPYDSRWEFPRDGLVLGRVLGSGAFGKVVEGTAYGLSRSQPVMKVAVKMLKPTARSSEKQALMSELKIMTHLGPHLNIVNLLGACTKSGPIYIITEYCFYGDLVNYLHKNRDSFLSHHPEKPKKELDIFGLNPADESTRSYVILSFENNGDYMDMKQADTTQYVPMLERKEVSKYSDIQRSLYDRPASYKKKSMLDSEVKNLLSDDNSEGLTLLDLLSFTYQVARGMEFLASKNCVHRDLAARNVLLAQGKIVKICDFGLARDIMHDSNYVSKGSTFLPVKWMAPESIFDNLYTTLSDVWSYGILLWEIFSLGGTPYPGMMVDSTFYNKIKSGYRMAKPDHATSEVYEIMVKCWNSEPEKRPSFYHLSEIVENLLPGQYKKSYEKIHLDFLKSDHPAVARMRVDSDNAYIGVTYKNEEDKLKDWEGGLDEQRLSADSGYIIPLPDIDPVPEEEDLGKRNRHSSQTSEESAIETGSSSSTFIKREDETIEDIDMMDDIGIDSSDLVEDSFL

Chain of Mast/stem cell growth factor receptor Kit (P10721 whole entry): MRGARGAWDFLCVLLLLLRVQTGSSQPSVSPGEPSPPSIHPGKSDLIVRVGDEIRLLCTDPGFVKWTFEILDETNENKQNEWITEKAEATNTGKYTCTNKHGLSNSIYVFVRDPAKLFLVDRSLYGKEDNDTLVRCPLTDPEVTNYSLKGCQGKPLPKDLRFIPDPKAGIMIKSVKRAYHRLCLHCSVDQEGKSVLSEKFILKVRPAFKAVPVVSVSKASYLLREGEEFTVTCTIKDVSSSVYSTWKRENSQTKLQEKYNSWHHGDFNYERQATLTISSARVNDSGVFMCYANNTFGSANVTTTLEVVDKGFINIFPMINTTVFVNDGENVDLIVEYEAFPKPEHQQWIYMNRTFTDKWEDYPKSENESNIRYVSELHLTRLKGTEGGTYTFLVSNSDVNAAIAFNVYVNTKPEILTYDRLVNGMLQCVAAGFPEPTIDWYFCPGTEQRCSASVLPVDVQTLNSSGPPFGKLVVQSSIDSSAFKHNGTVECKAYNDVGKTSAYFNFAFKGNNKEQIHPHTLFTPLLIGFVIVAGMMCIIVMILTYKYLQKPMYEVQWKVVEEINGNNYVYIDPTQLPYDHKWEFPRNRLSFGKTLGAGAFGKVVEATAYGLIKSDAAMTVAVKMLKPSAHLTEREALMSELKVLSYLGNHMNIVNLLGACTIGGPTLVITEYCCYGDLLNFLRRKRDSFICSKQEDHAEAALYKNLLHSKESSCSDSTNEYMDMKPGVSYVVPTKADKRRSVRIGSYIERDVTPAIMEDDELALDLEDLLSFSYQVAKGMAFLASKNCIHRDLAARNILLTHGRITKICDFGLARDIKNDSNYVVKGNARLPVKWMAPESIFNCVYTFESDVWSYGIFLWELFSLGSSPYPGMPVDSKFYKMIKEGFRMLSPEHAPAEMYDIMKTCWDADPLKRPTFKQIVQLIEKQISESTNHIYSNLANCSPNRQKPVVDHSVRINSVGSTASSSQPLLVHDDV

| Structure (SMILES) | IC50 [1] | IC50 [2] | IC50 [8] | also measured |
| --- | --- | --- | --- | --- |
| COc1cc(Nc2nc(N3CCC(NC(=O)c4ccc(C(=O)O)cn4)C3)nc3c2COC3)cc(OC)c1OC (centres undefined) | 31.3 µM | 31 µM | – | IC50 (BMMC [3]): 21.1 µM |
| COc1cc(Nc2nc(N3CCC(NC(=O)c4ccc(C(=O)O)cn4)C3)nc3c2COC3)cc(OC)c1 (centres undefined) | 18.6 µM | 3.2 µM | – | Activity (Homo sapiens [4]): Dose-dependent effect; solubility at 24 h [5]: 167 µg/mL (≈ 330 µM); Activity (BMMC [6]): Dose-dependent effect; Activity (Homo sapiens [7]): Dose-dependent effect; IC50 (BMMC [3]): 2 µM |
| COc1ccc(Nc2nc(N3CCC(NC(=O)c4ccc(C(=O)O)cn4)C3)nc3c2COC3)cc1 (centres undefined) | > 50 µM | – | > 50 µM | – |
| CCCCCCNc1nc(N2CCC(NC(=O)c3ccc(C(=O)O)cn3)C2)nc2c1COC2 (centres undefined) | > 50 µM | 4 µM | > 50 µM | Activity (Homo sapiens [4]): Dose-dependent effect; Activity (Homo sapiens [7]): Dose-dependent effect |
| O=C(O)c1ccc(C(=O)NC2CCN(c3nc4c(c(NC5CCCCC5)n3)COC4)C2)nc1 (centres undefined) | > 50 µM | 5.4 µM | > 50 µM | – |
| CCOCCCNc1nc(N2CCC(NC(=O)c3ccc(C(=O)O)cn3)C2)nc2c1COC2 (centres undefined) | > 50 µM | – | > 50 µM | – |
| COCCCNc1nc(N2CCC(NC(=O)c3ccc(C(=O)O)cn3)C2)nc2c1COC2 (centres undefined) | > 50 µM | – | > 50 µM | – |
| CCCCCCCNc1nc(N2CCC(NC(=O)c3ccc(C(=O)O)cn3)C2)nc2c1COC2 (centres undefined) | 25.8 µM | 8.1 µM | > 50 µM | Activity (BMMC [6]): Dose-dependent effect; IC50 (BMMC [3]): 13 µM |
| Cc1ccc(Nc2nc(N3CCC(NC(=O)c4ccc(C(=O)O)cn4)C3)nc3c2COC3)cc1C (centres undefined) | > 50 µM | 11.2 µM | > 50 µM | – |
| Cc1ccc(NC(=O)c2ccc(CN3CCN(C)CC3)cc2)cc1Nc1nc(-c2cccnc2)cs1 [MASITINIB] | – | – | – | IC50 (BMMC [3]): 0.1 µM |
| COc1ccc(Nc2nc(N3CCC(NC(=O)c4ccc(C(=O)O)cn4)C3)nc3c2COC3)cc1OC (centres undefined) | > 50 µM | – | – | – |
| Cc1ccc(Nc2nc(N3CCC(NC(=O)c4ccc(C(=O)O)cn4)C3)nc3c2COC3)cc1 (centres undefined) | > 50 µM | – | > 50 µM | – |
| CCCCCNc1nc(N2CCC(NC(=O)c3ccc(C(=O)O)cn3)C2)nc2c1COC2 (centres undefined) | > 50 µM | – | > 50 µM | – |
| CCc1ccc(Nc2nc(N3CCC(NC(=O)c4ccc(C(=O)O)cn4)C3)nc3c2COC3)cc1 (centres undefined) | > 50 µM | 9.4 µM | > 50 µM | – |
| O=C(O)c1ccc(C(=O)NC2CCN(c3nc4c(c(Nc5ccc6c(c5)OCCO6)n3)COC4)C2)nc1 (centres undefined) | 49.2 µM | – | > 50 µM | – |
| COc1ccc(Nc2nc(N3CCC(NC(=O)c4ccc(C(=O)O)cc4)C3)nc3c2CCC3)cc1OC (centres undefined) | – | – | – | solubility at 24 h [5]: 86 µg/mL (≈ 171 µM) |
